Screens deposited in PubChem by The Scripps Research Institute Molecular Screening Center.
Most compounds without a hit are left out; they make up all but 4.3% or so of the library.
OX1R antag-1 – antagonists of human orexin 1 receptor (OX1R). inhibition, % at 6.6 µM. 1.8% of 330,000 active. OX1R-expressing cells, FRET antagonist read-out. AID 485270, 2010; in the data active = inhibition mostly above about 38%, no sharp cut-off; inactive = mostly below about 40%;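 also: 0% = agonist challenge alone and 100% = reference antagonist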
CHO parental Ca – ATP-evoked calcium signal inhibitors, parental CHO, primary screen, counter-screen for OX1R antagonist project, cell-based, fluorescence, Fluo-8 calcium dye; 0.63% of 330,000 active; inhibition, % at 5.6 µM; parental CHO-K1, ATP-induced calcium, Fluo-8 fluorescence;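 active = inhibition above that plate's mean sample inhibition plus 3 SD, cut at about 26% in these data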;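 also: 0% = ATP-challenged DMSO wells and 100% = DMSO wells without ATP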
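Test system: parental CHO cells; detection: calcium-sensitive Fluo-8 fluorescence; evaluation: percent inhibition of calcium signal; also added: ATP as calcium-mobilizing challenge; repeats: one well per compound; control set: ATP-challenged DMSO wells low, unchallenged DMSO wells high; compound: single nominal dose of 5.6 µM per compound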
GalR3 antagonist – GalR3 antagonists in HEK293 cells, primary screen, cell-based, fluorescence readout; Galanin receptor type 3 (Homo sapiens), O60755; HEK293 GalR3-CNG cAMP membrane potential fluorescence; galR3 body fused to GalR1 C-terminus; inhibition, % at 3 µM; 0.44% of 360,000 active; AID 651719, 2012;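 active = inhibition above the screen-wide average plus 3 SD, cut at about 13% in these data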;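 also: forskolin and galanin both at EC90 stimulate the cells; cAMP rise reported by CNG channel membrane potential dye signal; 0% = forskolin plus galanin with DMSO and 100% = forskolin alone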
Target sequence (O60755 1-299 limits assumed): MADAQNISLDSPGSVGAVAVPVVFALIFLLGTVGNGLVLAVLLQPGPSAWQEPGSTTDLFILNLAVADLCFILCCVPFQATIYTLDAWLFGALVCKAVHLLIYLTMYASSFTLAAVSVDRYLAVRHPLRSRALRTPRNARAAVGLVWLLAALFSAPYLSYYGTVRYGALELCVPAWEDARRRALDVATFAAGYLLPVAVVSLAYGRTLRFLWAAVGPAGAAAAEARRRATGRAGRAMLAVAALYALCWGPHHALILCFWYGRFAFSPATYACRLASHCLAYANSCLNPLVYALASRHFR
OX1R antag-2 – OX1R (HCRTR1) antagonists, primary screen, fluorescence, CHO/OX1R cells, Fluo-8 calcium, orexin A | 0.43% of 330,000 active | Fluo-8 calcium fluorescence | inhibition, % at 5 µM | Orexin/Hypocretin receptor type 1 (Homo sapiens), O43613;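 active = inhibition above its plate's threshold, mean inhibition of all tested compounds on the plate plus 3 SD, cut at about 37% in these data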;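 also: 0% = orexin A challenge wells and 100% = SB-334867-A antagonist wells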
TAAR1 ag – human TAAR1 agonists, primary screen, Fluo-8 calcium fluorescence, CHO RD-HGA16 cells. Trace amine-associated receptor 1 (Homo sapiens), Q96RJ0. vehicle wells 0%, saturating PEA agonist 100%. activation, % at 3 µM. 0.99% of 360,000 active;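 active = activation above the mean activation of all test compounds in the run plus 3 SD, cut at about 38% in these data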
Target sequence (Q96RJ0 whole entry, looked up): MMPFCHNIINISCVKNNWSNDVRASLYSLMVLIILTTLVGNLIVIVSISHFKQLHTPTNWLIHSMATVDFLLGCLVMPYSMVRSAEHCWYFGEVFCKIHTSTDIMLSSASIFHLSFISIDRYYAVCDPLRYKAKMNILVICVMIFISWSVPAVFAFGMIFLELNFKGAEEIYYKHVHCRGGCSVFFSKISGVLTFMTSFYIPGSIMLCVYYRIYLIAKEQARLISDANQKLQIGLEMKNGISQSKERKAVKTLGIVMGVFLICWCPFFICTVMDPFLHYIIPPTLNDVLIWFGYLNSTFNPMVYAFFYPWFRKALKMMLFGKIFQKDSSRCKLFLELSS
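Test system: RD-HGA16 (CHO) cells co-expressing Gα16 and hTAAR1 | Doses: Single dose, 3 µM | Schedule: 17-24 h seeding, 75 min 37 °C dye, 30 min RT | Evaluation: % activation from peak over basal fluorescence ratio, DMSO-to-PEA scaled | Technique: Kinetic Fluo-8 calcium fluorescence | Benchmarks: Low control DMSO, high control PEA (EC100)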
TAAR1 antagonist – human TAAR1 antagonists, primary screen, Fluo-8 calcium fluorescence, CHO RD-HGA16 cells. Trace amine-associated receptor 1 (Homo sapiens), Q96RJ0. antagonist. inhibition, % at 3 µM. 1.5% of 360,000 active. AID 624466, 2012;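 active = inhibition above a per-plate cutoff, the mean inhibition of test compounds on that plate plus 3 SD, cut at about 49% in these data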;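 also: 0% = DMSO plus EC80 beta-PEA response and 100% = DMSO alone without agonist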
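Test system – hTAAR1-expressing CHO RD-HGA16 cells, Gα16-coupled · Also added – β-PEA at EC80 concentration, post-compound challenge · Compound – 3 µM, single point · Incubation – dye loading 75 min at 37 °C, then 30 min room temperature · Measured by – Fluo-8 intracellular calcium dye fluorescence, real-time kinetic reads · Benchmarks – vehicle and agonist controls · Replicates – singlicate, one well per test compound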
TAAR1 ag confirm – human TAAR1 agonists, retest of hits, confirmation, Fluo-8 calcium fluorescence, CHO RD-HGA16 cells; shares compounds with TAAR1 ag; scaled: DMSO 0%, maximal phenethylamine 100%; activation, % at 3 µM; 82% of 2,400 active; AID 651783, 2012;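 active = activation above a cutoff set at the run's mean compound activation plus 3 SD, cut at about 39% in these data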
Ga16 ag counter – nonselective calcium mobilization agonists, CHO-Ga16 cells, counter-screen for hTAAR1 agonist project, cell-based, fluorescence, CHO-Ga16 parental line; 50% of 2,400 active; activation, % at 3 µM; Fluo-8 calcium fluorescence; normalized to maximal ATP response, DMSO zero; AID 651787, 2012; shares compounds with TAAR1 ag;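 active = activation above the run cutoff, the mean activation over all tested wells plus 3 SD, cut at about 12% in these data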;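 also: 0% = DMSO wells and 100% = maximal ATP response on the peak over basal ratio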
TAAR1 desensitize – TAAR1 desensitization by agonist hits, confirmation, counter-screen for TAAR1 agonist project, cell-based, fluorescence, tachyphylaxis; inhibition, % at 3 µM; 46% of 2,400 active; CHO RD-HGA16 hTAAR1, Fluo-8 calcium, beta-PEA response inhibition; shares compounds with TAAR1 ag;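 active = inhibition above the run cutoff, the mean inhibition of all test compounds plus 3 SD, cut at about 49% in these data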;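 also: beta-PEA stimulus applied at its EC80; loss of beta-PEA calcium signal after compound pretreatment read as receptor desensitization; 0% = DMSO with beta-PEA at EC80 and 100% = DMSO alone without agonist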
Ga16 antag count – inhibition of ATP-evoked calcium response in CHO-Ga16 cells, counter-screen for TAAR1 agonist project, cell-based, fluorescence. CHO-Ga16 ATP-induced calcium, Fluo-8 fluorescence. AID 651952, 2012. inhibition, % at 3 µM. 39% of 2,400 active. shares compounds with TAAR1 ag;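 active = inhibition above the plate's mean compound inhibition plus 3 SD, computed per plate, cut at about 22% in these data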;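 also: 0% = EC80 ATP with DMSO and 100% = DMSO wells without ATP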
An asterisk follows results filed as active; · = no result given.

SMILES	OX1R antag-1	CHO parental Ca	GalR3 antagonist	OX1R antag-2	TAAR1 ag	TAAR1 antagonist	TAAR1 ag confirm	Ga16 ag counter	TAAR1 desensitize	Ga16 antag count
c1ccc(CCn2nnnc2C(c2cccs2)N2CCN(Cc3ccc4c(c3)OCO4)CC2)cc1 (configuration not stated)	12	-8	-6	-24	85*	73*	95*	1	89*	3
Cc1nc(N)nc(N)c1/C=C/C(C)(C)c1ccc(Cl)cc1	·	·	-11	·	53*	40	72*	42*	72*	48*
Cc1ccc(-c2noc(CN(C(=O)CCN3C(=O)c4ccccc4C3=O)C(C)C)n2)cc1	29	-32	-2	-2	9	0	·	·	·	·
CC1CCCCN1C(=S)NCCc1ccccc1 (configuration not stated)	16	-7	0	-17	47*	-12	25	0	5	-3
CCN(c1ccccc1)S(=O)(=O)c1ccc(C(=O)N(CCCN(C)C)c2nc3c(C)cccc3s2)cc1	7	-4	0	-1	43*	29	33	16*	37	32*
S=C(NCCc1ccccc1)Nc1ccc(Cl)cc1	28	-1	-7	1	7	24	·	·	·	·
Nc1ccc2c3c(cccc13)C(=O)N(c1ccccc1)C2=O	·	·	-5	·	403*	85*	176*	147*	53*	50*
Oc1ccc(C=NCC2COc3ccccc3O2)cc1 (configuration not stated)	9	-4	-5	-9	·	·	·	4	·	3
COc1ccc(OCC(=O)N2CCc3ccccc3C2)cc1	9	-6	-8	-3	·	·	·	0	·	11
CSc1ncnc2c1ncn2CCCNCc1ccc(C)o1	·	·	-5	·	0	-13	·	·	·	·
Cc1noc(C)c1COC(=O)c1cccc(S(=O)(=O)N2CCOCC2)c1	5	-4	-4	-31	48*	16	3	1	-1	8
CCCCN1Cc2ccccc2Oc2cc(Br)ccc2S1(=O)=O	6	-34	-7	-39	49*	-1	69*	55*	19	18
COc1ccc(C(=O)NNC(=S)NC(=O)c2ccc(Cl)cc2)cc1	-1	28	0	33	176*	106*	141*	117*	102*	86*
COc1cc(C(=O)NNC(=S)NC(=O)c2ccc(Cl)cc2)cc(OC)c1OC	14	-1	-4	13	141*	86*	93*	84*	67*	43*
CC(C)[C@H](NC(=O)c1ccc(Cl)cc1Cl)C(=O)N1CCC[C@H]1C(=O)NCCc1ccccc1Cl	·	·	-6	·	50*	76*	73*	5	92*	5
Cc1ccc(C(=O)NCCN2CCOCC2)cc1Cl	6	-13	-7	-7	9	-3	·	·	·	·
Cc1cccc(NC(=O)Nc2ccncc2)c1	-1	0	-1	-17	53*	15	77*	3	36	-1
Cc1ccc(NS(=O)(=O)c2ccc(C(=O)N3CCCC(C(F)(F)F)C3)cc2)cc1 (configuration not stated)	8	31	-6	45*	142*	89*	125*	90*	88*	48*
Cc1cc(NS(=O)(=O)c2ccc(NC(=S)NC(=O)c3ccccc3)cc2)no1	14	-3	-2	-9	-1	3	·	·	·	·
O=[N+]([O-])c1c(NCCCO)cc(Sc2ccc(Cl)cc2)c2nonc12	31	20	7	11	9	-2	·	·	·	·
CC(C)c1onc(C(=O)NCCc2ccccc2)c1[N+](=O)[O-]	18	-6	-4	-13	·	·	·	1	·	6
CN1CCN(c2ccc(NC(=O)c3ccc([N+](=O)[O-])o3)cc2Cl)CC1	54*	17	-9	-7	45*	4	55*	1	28	12
Cc1csc(=O)n1CCC(=O)OCc1nnc(-c2ccc(Cl)cc2)o1	·	·	3	·	0	-12	·	·	·	·
CN(C)CCCN(C(=O)c1ccc(S(=O)(=O)N2CCCCCC2)cc1)c1nc2ccc(F)cc2s1	7	-16	-3	-37	67*	16	68*	30*	38	20
CCCCOc1ccc(CSCCN)cc1Cl	7	4	-3	-6	77*	-1	64*	10	31	11
SMILES	OX1R antag-1	CHO parental Ca	GalR3 antagonist	OX1R antag-2	TAAR1 ag	TAAR1 antagonist	TAAR1 ag confirm	Ga16 ag counter	TAAR1 desensitize	Ga16 antag count
N=c1c2c(-c3ccccc3)c(-c3ccccc3)n(Cc3ccccc3)c2ncn1CCO	30	-23	-11	-23	59*	-15	49*	20*	15	12
N#Cc1ccc(OCC(=O)Nc2cc(S(=O)(=O)N3CCOCC3)ccc2N2CCCC2)cc1	·	·	-5	·	9	9	·	·	·	·
Cn1c(=O)c2c(ncn2CC(=O)NC[C@H]2O[C@@H](n3cnc4c(N)ncnc43)[C@H](O)[C@@H]2O)n(C)c1=O	1	-4	-7	-2	2	-12	·	·	·	·
CCN(CC)CCc1c(C)[nH]c(C(=O)OCc2ccccc2)c1C	12	-4	-8	-5	71*	26	73*	1	74*	2
Cc1nc(NCCc2ccccc2)c2nnn(Cc3ccccc3)c2n1	10	-13	-6	-31	51*	45	77*	15*	45	2
Cc1cc(NS(=O)(=O)c2ccc(NC(=S)NC(=O)c3ccc(C(C)(C)C)cc3)cc2)no1	5	-1	-3	3	45*	-5	18	11	39	20
CCOP(=O)(Nc1cccc2oc(=O)c3ccccc3c12)OCC	·	·	0	·	3	-3	·	·	·	·
